Shown are actives, neighbours in structure and some others; about 0.79% of the full set was active somewhere.
mIAP activ = activators of mouse IAP, primary screen, biochemical, luminescence, uHTS; intestinal alkaline phosphatase [Mus musculus]; muIAP, CDP-Star luminescence, 30 min; hits give high values; 1 = vehicle-only enzyme signal, 0 = enzyme-free wells; activation factor at 10 µM; hit rate 0.24% among 330,000; AID 2805, 2010;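 active = activation factor of at least 2 at 20 µM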
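Assay system: mouse IAP enzyme; reagent: chemiluminescent substrate CDP-Star; dosing: test compounds delivered from DMSO solution; schedule: 30 min at room temperature; measured by: luminescence from enzymatic CDP-Star hydrolysis; controls: DMSO-only wells and no-enzyme negative control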
hIAP activ = human IAP activators, primary screen, biochemical, luminescence, uHTS | purified human IAP, CDP-Star luminescence, 30 min; hits give high values; 1 = vehicle-only enzyme, 0 = enzyme-free background | activation factor at 10 µM | hit rate 0.16% among 330,000;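 active = activation factor of the enzyme at least 2-fold when tested at 20 µM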
Target sequence (P09923 whole entry, looked up): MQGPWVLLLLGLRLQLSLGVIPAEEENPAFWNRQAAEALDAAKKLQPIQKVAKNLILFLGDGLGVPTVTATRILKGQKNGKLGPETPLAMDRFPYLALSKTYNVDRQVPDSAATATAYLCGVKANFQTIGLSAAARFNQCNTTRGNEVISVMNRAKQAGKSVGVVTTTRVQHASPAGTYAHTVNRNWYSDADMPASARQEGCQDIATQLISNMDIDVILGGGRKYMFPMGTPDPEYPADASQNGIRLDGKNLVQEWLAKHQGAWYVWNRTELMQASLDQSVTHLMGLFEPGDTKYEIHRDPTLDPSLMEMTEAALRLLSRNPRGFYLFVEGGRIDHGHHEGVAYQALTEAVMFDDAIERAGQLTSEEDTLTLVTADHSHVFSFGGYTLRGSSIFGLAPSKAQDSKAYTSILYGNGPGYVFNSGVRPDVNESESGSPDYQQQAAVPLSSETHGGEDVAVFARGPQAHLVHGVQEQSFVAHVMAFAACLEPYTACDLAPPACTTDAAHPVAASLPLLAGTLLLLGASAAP
bIAP inh = bovine intestinal alkaline phosphatase inhibitors, primary screen, selectivity assay for TNAP inhibitor project, biochemical, bovine IAP, CDP-star luminescence. alkaline phosphatase, intestinal [Bos taurus]. purified bovine IAP, 30 min. inhibition, % at 20 µM. 190,000 tested, under 10 active. AID 1019, 2008;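 active = over 50% inhibition of intestinal alkaline phosphatase at 20 µM in the single-dose screen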
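Assay system: bovine IAP enzyme; medium: DEA buffer 100 mM, pH 9.8, with MgCl2 1.0 mM, ZnCl2 0.02 mM; doses: 20 µM single dose; incubation: enzyme reaction for 30 min at room temperature; detection: CDP-star luminescence signal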
hIAP inh = human IAP inhibitors, primary screen, biochemical, luminescence, uHTS | purified IAP, CDP-Star luminescence, 30 min | inhibition, % at 10 µM | hit rate 0.12% among 330,000 | AID 2544, 2010;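 active = inhibition reaching a set limit with compound at 10 µM in the primary screen, cut at about 35% in these data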;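 also: plate controls were DMSO wells with enzyme for no effect and no-enzyme buffer wells for full effect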
bIAP activator = bovine intestinal alkaline phosphatase activators, primary screen, biochemical, bovine IAP, CDP-star luminescence; alkaline phosphatase, intestinal [Bos taurus]; purified bovine IAP, 30 min; hits give high values; fold of DMSO-control signal, blank-subtracted; activation factor at 20 µM; hit rate 0.17% among 200,000;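 active = activation factor of 2 or more at 20 µM, a signal rise over negative controls twice the positive control's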
mIAP inh = inhibitors of mouse IAP, primary screen, biochemical, luminescence, uHTS; intestinal alkaline phosphatase [Mus musculus]; purified mouse IAP, CDP-Star luminescence, 30 min; inhibition, % at 10 µM; hit rate 0.2% among 330,000; AID 2806, 2010;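 active = inhibition of at least 40% at 10 µM in the primary screen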;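 also: plate controls were DMSO with enzyme for no effect and no enzyme wells for full effect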
mIAP inh conf = inhibitors of mouse IAP, confirmation, biochemical, luminescence, single concentration; shares compounds with mIAP inh; purified mouse IAP, CDP-Star luminescence, 30 min; inhibition, % at 10 µM; hit rate 4.7% among 11,000;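 active = inhibition of at least 40% at 10 µM in either of the two replicates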;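 also: plate controls were DMSO wells with enzyme for no effect and buffer wells lacking enzyme for full effect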
Starred values were filed as active, the others as inactive; i = inactive; / = no result given.

SMILES | mIAP activ | hIAP activ | bIAP inh | hIAP inh | bIAP activator | mIAP inh | mIAP inh conf
COc1cccc(C(=O)NCCN2CCN(c3ccccc3)CC2)c1 | 0.982 | 0.979 | / | 2.1 | / | 1.8 | /
Cc1cc(O)c(N=Cc2cc3c(cc2[N+](=O)[O-])OCO3)cc1C | 0.492 | 1.34 | / | -34.5 | / | 50.8* | 59.9*
O=C(N/N=C/c1cn(Cc2cccc(F)c2)c2ccccc12)c1cc(O)cc(O)c1 | 0.324 | 1.16 | / | -15.9 | / | 67.6* | 67.3*
Cc1nc(N)sc1-c1csc(Nc2cccc(C(=O)O)c2)n1 | 0.481 | 0.899 | / | 10.1 | / | 51.9* | 54.0*
O=C(CN1C(=O)/C(=C/c2ccco2)SC1=S)NC1CCS(=O)(=O)C1 (stereo unspecified) | 0.423 | 1.16 | / | -15.5 | / | 57.7* | 79.4*
C/C=C/C(=O)Nc1cccc(C2=NOC3(C2)C[C@H](C(N)=O)N(C(=O)c2ccccc2C(=O)c2ccccc2)C3)c1 (stereo partly specified) | 0.995 | 0.966 | / | 3.4 | / | 0.5 | /
Cc1ccc(SCc2nc3ccccc3n2CC(=O)Nc2ccc(Cl)cc2)cc1 | 2.75* | 1.02 | -15.2 | -2.3 | 1.2 | -174.6 | -85.5
CCCCc1ccc(NC(=O)CSC2=NN3CCCC(=O)N=C3S2)cc1 | 1.12 | 0.948 | / | 5.2 | / | -11.8 | /
CCOC(=O)c1ccc(-c2ccc3c(c2)CCC3)nc1C | 0.955 | 0.888 | / | 11.2 | / | 4.5 | /
O=C(N/N=C/c1ccc(O)c(O)c1)N/N=C/c1ccc(O)c(O)c1 | 0.514 | 0.798 | / | 20.2 | / | 48.6* | 71.6*
C=CCc1cc(Cl)ccc1OC(=O)Nc1cccc(Cl)c1 | 3.02* | 1.09 | / | -8.9 | / | -201.8 | -105.4
Cc1ccc(S(=O)(=O)N2CCCCC2CCNC(=O)C(=O)Nc2ccccc2F)cc1 (stereo unspecified) | 0.976 | 1.24 | / | -23.8 | / | 2.4 | /
O=C(Nc1cccc(Cl)c1)Nc1nc(-c2ccccc2)cs1 | 2.83* | 1.13 | / | -12.8 | 0.4 | -183.5 | -116.0
O=C(Cn1cnc2ccc(Cl)cc2c1=O)NC1CCS(=O)(=O)C1 (stereo unspecified) | 0.934 | 0.97 | / | 3.0 | / | 6.6 | /
N#CC1=C(N)SC(N)=C(C#N)C1c1ccoc1 | 0.234 | 0.921 | -10.2 | 7.9 | 1.1 | 76.6* | 76.3*
CCCCC1=C(C(=O)OCC)C(C(=O)OCC)Oc2ccccc21 (stereo unspecified) | 0.947 | / | / | / | / | 5.3 | /
O=C(NC12CC3CC(CC(C3)C1)C2)c1cccnc1Cl | 1.03 | 1.26 | / | -26.3 | / | -2.8 | /
Cc1cccc(N/C(=N/S(=O)(=O)c2ccccc2)c2ccccc2)n1 | 0.954 | 1.36 | / | -35.7 | / | 4.6 | /
O=C(N/N=C/c1ccco1)c1cccc(S(=O)(=O)Nc2ccccc2Cl)c1 | 0.465 | 0.895 | 26.8 | 10.5 | 0.7 | 53.5* | 61.0*
N=C1S/C(=C\c2ccco2)C(=O)N1c1nccs1 | 0.4 | 1.15 | -10.2 | -14.6 | 1.1 | 60.0* | 65.4*
CC1CN(S(=O)(=O)c2ccc(C(=O)OCc3ccc(C#N)cc3)cc2)CC(C)O1 (stereo unspecified) | 0.95 | 0.994 | / | 0.6 | / | 5.0 | /
C=CCNC(=S)N1CCC(Cc2ccccc2)CC1 | 0.979 | 1.02 | / | -1.8 | / | 2.1 | /
COCCN(CC(=O)Nc1cccc(C)c1C)C(=O)c1ccc2ccccc2n1 | 0.939 | 0.833 | / | 16.7 | / | 6.1 | /
CCN(CC)C(=O)[C@H]1CC(CC(=O)NC/C=C(\C)CCC=C(C)C)C(=O)N2CCc3c([nH]c4ccccc34)[C@]12C (stereo partly specified) | 1.13 | 1.13 | / | -12.6 | / | -13.3 | /
C#CCOCCOCCOCCNc1nc(N2CCN(C(=O)CCCCCCCCCCNC(=O)[C@H](CO)n3cc(CCCSC)nn3)CC2)nc(N2CCN(C(=O)CCCCCCCCCCNC(=O)[C@H](CCCN=C(N)N)n3cc(C[C@@H](C)CC)nn3)CC2)n1 | 2.61* | 1.37 | / | -37.1 | / | -160.8 | -497.7
SMILES | mIAP activ | hIAP activ | bIAP inh | hIAP inh | bIAP activator | mIAP inh | mIAP inh conf
O=C(Nc1cccc(Cl)c1)NC1CCCCC1 | 1.93 | 1.09 | 5.6 | -8.9 | 0.9 | -92.9 | /
CCCCOc1[nH]c2nc(-c3ccco3)n(Cc3ccco3)c(=N)c2c1C#N | 0.37 | 1.02 | -2.5 | -1.7 | 1 | 63.0* | 68.1*
O=C(CNCc1cccc(Cl)c1)N1CCc2ccccc2C1 | 1.05 | 1.12 | / | -12.3 | / | -5.0 | /
CC(C)CC(C(=O)NC1CCCCC1)N(Cc1ccccc1)C(=O)c1snc(C(N)=O)c1N (stereo unspecified) | 1.05 | 0.847 | / | 15.3 | / | -5.5 | /
COc1ccc(CNC(=S)Nc2ccccc2)cc1Cl | 1.4 | 1.06 | / | -5.7 | / | -40.4 | /
O=C(CSc1nc2ccccc2c(=O)n1Cc1ccco1)NCc1ccco1 | 0.833 | 0.836 | -20.7 | 16.4 | 1.2 | 16.7 | /
Cc1ccc(S(=O)(=O)N2CCN(C(=O)c3sccc3-c3ccccc3)CC2)cc1 | 0.998 | 1.06 | / | -5.7 | / | 0.2 | /
Cc1cc(C)c(C(=O)NNC(=O)c2cccnc2)c(C)c1 | 0.883 | 0.807 | / | 19.3 | / | 11.7 | /
COc1ccc([C@H]2CC(=O)c3c(O)cc(O)cc3O2)cc1O | 0.918 | 1.08 | / | -8.3 | / | 8.2 | /
COCCN=c1scc(-c2ccco2)n1/N=C/c1ccc(O)c(O)c1O | 0.457 | 1.21 | 4.2 | -21.4 | 1 | 54.3* | 52.9*
CC(Cc1ccc(O)c(O)c1)C(C)Cc1ccc(O)c(O)c1 (stereo unspecified) | 0.417 | 1.14 | / | -14.0 | / | 58.3* | 50.6*
C/C(CC(=O)Nc1ccc2ccccc2c1)=N\NC(=O)c1ccc(O)c(O)c1 | 0.535 | 1.06 | / | -5.6 | / | 46.5* | 67.0*
COc1ccccc1NS(=O)(=O)c1cccc(NC(=O)Nc2ccc(Cl)cc2)c1 | 2.13* | 1.04 | 2.8 | -4.0 | 1 | -113.0 | -92.2
Cc1ccccc1-c1n[nH]c(=S)n1/N=C/C=C/c1ccco1 | 0.561 | 1.04 | / | -4.4 | / | 43.9* | 50.0*
COc1ccc(CCN2CC(C(=O)NCCN3CCCC3=O)CCC2=O)cc1 (stereo unspecified) | 0.995 | 0.694 | / | 30.6 | / | 0.5 | /
NS(=O)(=O)c1ccc(-c2ccc(/C=C3\NC(=S)NC3=O)o2)cc1 | 0.103 | 1.01 | / | -1.0 | / | 89.7* | 76.9*
O=C(c1cscn1)N1CCCC(N2CCN(c3ccc(F)cc3)CC2)C1 (stereo unspecified) | 0.954 | 1.17 | / | -17.3 | / | 4.6 | /
Cc1onc(-c2ccccc2)c1CNC(=O)Nc1ccc(C(F)(F)F)cc1 | 4.06* | 1.23 | / | -23.0 | / | -306.3 | -99.1

Screens deposited in PubChem by Sanford-Burnham Center for Chemical Genomics.
